In brackets after ≈: the same amount, converted by molar mass. Activity calls are given as the source filed them. The calls are words filed in the database; no cut-off is given here.
How the values were obtained:
Staphylococcus aureus [1] = experiment: Antibacterial activity against Staphylococcus aureus COL expressing pbp2 antisense plasmid assessed as increase in zone of inhibition after 18 to 20 hrs in presence of xylose; assay type: functional, organism-based
In short: (§1)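 MRSA COL strains carrying pbpA, pbp2, mecA or pbp3 under antisense control were grown overnight on agar with 34 μg/mL chloramphenicol. Molten chloramphenicol agar with 0 or 50 mM xylose was seeded at 1×10^7 CFU/mL and set. Compound (10 μL) was spotted on the agar, and plates were incubated 36 °C for 18–20 h. Susceptibility with and without xylose induction was compared.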

Staphylococcus aureus [2] = experiment: Antibacterial activity against Staphylococcus aureus COL expressing pbpA antisense plasmid assessed as increase in zone of inhibition after 18 to 20 hrs in presence of xylose; assay type: functional, organism-based; in short: as §1
Staphylococcus aureus [3] = experiment: Antibacterial activity against Staphylococcus aureus COL expressing pbp2a antisense plasmid assessed as increase in zone of inhibition after 18 to 20 hrs in presence of xylose; assay type: functional, organism-based; in short: as §1
Staphylococcus aureus [4] = experiment: Antibacterial activity against Staphylococcus aureus COL expressing pbp3 antisense plasmid assessed as increase in zone of inhibition after 18 to 20 hrs in presence of xylose; assay type: functional, organism-based; in short: as §1
Pseudomonas aeruginosa = experiment: Antibacterial activity against Pseudomonas aeruginosa […] incubated for 16 to 20 hrs by microdilution method; assay type: functional
In short: (§2)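 CLSI broth microdilution. 2-fold serial dilutions were made in cation-adjusted Mueller–Hinton broth, with 5% lysed horse blood added for Streptococcus strains, in triplicate. Inoculum 5×10^5 CFU/mL. Plates incubated 36 °C for 16–20 h. MIC taken as the lowest concentration visibly inhibiting growth.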

HepG2 = experiment: Cytotoxicity against human HepG2 cells incubated for 16 hrs by XTT assay; assay type: cell-based; details: HepG2, 16 h
In short: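 HepG2 cells were tested with an XTT viability read-out, in triplicate. IC50 was obtained by nonlinear regression.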

Escherichia coli = experiment: Antibacterial activity against Escherichia coli ATCC 25922 incubated for 16 to 20 hrs by microdilution method; assay type: functional; in short: as §2
Enterococcus faecium = experiment: Antibacterial activity against Enterococcus faecium NCTC 7171 incubated for 16 to 20 hrs by microdilution method; assay type: functional; in short: as §2
Klebsiella aerogenes = experiment: Antibacterial activity against Enterobacter aerogenes ATCC 35029 incubated for 16 to 20 hrs by microdilution method; assay type: functional; in short: as §2
Klebsiella pneumoniae = experiment: Antibacterial activity against Klebsiella pneumoniae ATCC 700603 incubated for 16 to 20 hrs by microdilution method; assay type: functional; in short: as §2
Staphylococcus aureus [5] = experiment: Antibacterial activity against methicillin-susceptible Staphylococcus aureus ATCC 29213 incubated for 16 to 20 hrs by microdilution method; assay type: functional
[6] = Hemolytic activity against human RBC at 64 ug/ml relative to control; assay type: ADME, cell-based, Erythrocyte; details: erythrocyte
In short: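 Hemolysis was measured at a fixed 64 μg/mL on a 10% red-cell suspension from heparinized human blood. Triton-X served as the positive control, and results are given as percent hemolysis.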

Mus musculus [7] = experiment: AUC (0 to last) in ICR mouse peritonitis model infected with methicillin resistant Staphylococcus aureus ATCC 27660 at 10 mg/kg, iv administered as single dose measured up to 8 hrs by UPLC analysis; assay type: ADME, organism-based; parameters: dose 10 mg/kg, time 0 - last, route intravenous; details: in vivo, 8 h
In short: (§3)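 Fast PK: female ICR mice (n = 2 per time point) given single tail-vein iv injection at 5, 10 or 20 mg/kg in 25% DMSO/65% propylene glycol/10% water (2.5, 5 or 10 mg/mL); terminal cardiac blood at 5 min, 40 min, 2, 4, 8 h; plasma analysed by UPLC with internal standard calibration.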

Acinetobacter baumannii = experiment: Antibacterial activity against Acinetobacter baumannii ATCC 17961 incubated for 16 to 20 hrs by microdilution method; assay type: functional; in short: as §2
Bacillus cereus = experiment: Antibacterial activity against Bacillus cereus ATCC 13061 incubated for 16 to 20 hrs by microdilution method; assay type: functional; in short: as §2
Staphylococcus aureus [8] = experiment: Antibacterial activity against vancomycin/methicillin-resistant Staphylococcus aureus VRS2 clinical isolate incubated for 16 to 20 hrs by microdilution method; assay type: functional
Streptococcus oralis = experiment: Antibacterial activity against Streptococcus oralis ATCC 9811 incubated for 16 to 20 hrs by microdilution method; assay type: functional; in short: as §2
Staphylococcus aureus [9] = experiment: Antibacterial activity against mecA-positive multidrug resistant Staphylococcus aureus NRS120 incubated for 16 to 20 hrs by microdilution method; assay type: functional
Staphylococcus aureus [10] = experiment: Antibacterial activity against mecA-positive multidrug resistant Staphylococcus aureus NRS119 incubated for 16 to 20 hrs by microdilution method; assay type: functional
Bacillus licheniformis = experiment: Antibacterial activity against Bacillus licheniformis ATCC 12759 incubated for 16 to 20 hrs by microdilution method; assay type: functional; in short: as §2
Enterococcus faecalis [11] = experiment: Antibacterial activity against methicillin-susceptible Enterococcus faecalis ATCC 29212 incubated for 16 to 20 hrs by microdilution method; assay type: functional; in short: as §2
[12] = test system: Staphylococcus haemolyticus; experiment: Antibacterial activity against Staphylococcus haemolyticus ATCC 29970 incubated for 16 to 20 hrs by microdilution method; assay type: functional
Staphylococcus aureus [13] = experiment: Antibacterial activity against vancomycin/methicillin-resistant Staphylococcus aureus VRS1 clinical isolate incubated for 16 to 20 hrs by microdilution method; assay type: functional
Staphylococcus aureus [14] = experiment: Antibacterial activity against mecA-positive methicillin/oxacillin/tetracycline-resistant Staphylococcus aureus ATCC 27660 incubated for 16 to 20 hrs by microdilution method; assay type: functional
Staphylococcus aureus [15] = experiment: Antibacterial activity against mecA-positive multidrug resistant Staphylococcus aureus COL NRS100 incubated for 16 to 20 hrs by microdilution method; assay type: functional
[16] = test system: Staphylococcus epidermidis; experiment: Antibacterial activity against Staphylococcus epidermidis ATCC 35547 incubated for 16 to 20 hrs by microdilution method; assay type: functional; in short: as §2
Streptococcus pyogenes = experiment: Antibacterial activity against Streptococcus pyogenes ATCC 49399 incubated for 16 to 20 hrs by microdilution method; assay type: functional; in short: as §2
Mus musculus [17] = experiment: AUC (0 to last) in ICR mouse peritonitis model infected with methicillin resistant Staphylococcus aureus ATCC 27660 at 5 mg/kg, iv administered as single dose measured up to 8 hrs by UPLC analysis; assay type: ADME, organism-based; parameters: dose 5 mg/kg, route intravenous, time 0 - last; details: in vivo; in short: as §3
Enterococcus faecalis [18] = experiment: Antibacterial activity against vancomycin-resistant Enterococcus faecalis 99 clinical isolate incubated for 16 to 20 hrs by microdilution method; assay type: functional
Staphylococcus aureus [19] = experiment: Antibacterial activity against methicillin-resistant Staphylococcus aureus NRS70 in ICR mouse neutropenic thigh infection model assessed as reduction in bacterial load at 20 mg/kg, sc tid administered every 8 hrs starting from 1 hr post infection and measured 7 hrs post last dose; assay type: functional, organism-based
In short: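 Female ICR mice (n = 8 per group) made neutropenic with ip cyclophosphamide 200 mg/kg at 4 days and 1 day pre-infection; 100 μL NRS70 (~1×10^6 CFU/mL in brain–heart infusion) injected im into right thigh; sc doses at 1, 9, 17 h; thighs harvested at 24 h, homogenized, plated in triplicate on LB agar; log10 CFU/g.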

| Structure (SMILES) | Activity (Staphylococcus aureus [1]) | Activity (Staphylococcus aureus [2]) | Activity (Staphylococcus aureus [3]) | Activity (Staphylococcus aureus [4]) | MIC (Pseudomonas aeruginosa) [µg/mL] | IC50 (HepG2) [µg/mL] | MIC (Escherichia coli) [µg/mL] | MIC (Enterococcus faecium) [µg/mL] | MIC (Klebsiella aerogenes) [µg/mL] | MIC (Klebsiella pneumoniae) [µg/mL] | MIC (Staphylococcus aureus [5]) [µg/mL] | Activity [6] [%] | AUClast (Mus musculus [7]) [µg·min/mL] | MIC (Acinetobacter baumannii) [µg/mL] | further results |
| --- | --- | --- | --- | --- | --- | --- | --- | --- | --- | --- | --- | --- | --- | --- | --- |
| CCO/N=C(\C(=O)N[C@@H]1C(=O)N2C(C(=O)[O-])=C(Sc3nc(-c4cc[n+](C)cc4)cs3)CS[C@H]12)c1nsc(NP(=O)(O)O)n1 | Active | Active | Active | Active |  |  |  |  |  |  |  |  |  |  |  |
| CS(=O)(=O)Nc1cccc(-n2c(/C=C/c3ccc(F)cc3)nc3ccccc3c2=O)c1 |  |  |  |  | ≥ 16 | 66 (≈ 152 µM) | ≥ 16 | ≥ 8 | ≥ 16 | ≥ 16 | 0.125 (≈ 0.287 µM) | < 1 | 819 | ≥ 16 |  |
| N#Cc1ccc(/C=C/c2nc3ccccc3c(=O)n2-c2cccc(O)c2)cc1 |  |  |  |  | ≥ 16 | 53.6 (≈ 147 µM) | ≥ 16 | > 128 | ≥ 16 | ≥ 16 | 0.03 (≈ 0.0821 µM) | < 1 |  | ≥ 16 | MIC (Bacillus cereus): > 128 µg/mL; MIC (Staphylococcus aureus [8]): 0.06 µg/mL (≈ 0.164 µM); MIC (Streptococcus oralis): > 128 µg/mL; MIC (Staphylococcus aureus [9]): 0.125 µg/mL (≈ 0.342 µM); MIC (Staphylococcus aureus [10]): 0.125 µg/mL (≈ 0.342 µM); MIC (Bacillus licheniformis): > 128 µg/mL; MIC (Enterococcus faecalis [11]): 128 µg/mL (≈ 350 µM); MIC [12]: 0.125 µg/mL (≈ 0.342 µM); MIC (Staphylococcus aureus [13]): 0.5 µg/mL (≈ 1.37 µM); MIC (Staphylococcus aureus [14]): 0.5 µg/mL (≈ 1.37 µM); MIC (Staphylococcus aureus [15]): 0.25 µg/mL (≈ 0.684 µM); MIC [16]: 0.125 µg/mL (≈ 0.342 µM); MIC (Streptococcus pyogenes): > 128 µg/mL; AUClast (Mus musculus [17]): 26.8 µg·min/mL; MIC (Enterococcus faecalis [18]): 64 µg/mL (≈ 175 µM) |
| C#Cc1ccc(/C=C/c2nc3ccccc3c(=O)n2-c2cccc(C(=O)O)c2)cc1 | inactive | Active | Active | inactive |  |  |  |  |  |  |  |  |  |  | Activity (Staphylococcus aureus [19]): Active |
| N#Cc1ccc(/C=C/c2nc3ccccc3c(=O)n2-c2cccc(C(=O)NCCO)c2)cc1 |  |  |  |  | ≥ 16 | 70.2 (≈ 161 µM) | ≥ 16 | ≥ 8 | ≥ 16 | ≥ 16 | 1 (≈ 2.29 µM) | < 1 | 425 | ≥ 16 |  |
